{"source": "ChEMBL document CHEMBL1135804", "about": "“Beta-strand mimicking macrocyclic amino acids: templates for protease inhibitors with antiviral activity” (J Med Chem, 2002)", "key": {"[1]": {"test": "The Water-octanol distribution coefficient at pH6.5", "type": "physicochemical", "conditions": "pH 6.5, read-out: Log D6.5", "how_it_was_run": "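Value computed by a cited calculation method at pH 6.5, not measured experimentally.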"}, "MT2": {"test_system": "MT2", "test": "Concentration required to produce 50% reduction in virion associated RT activity in HIV-1 infected MT2 cells", "type": "functional, cell-based", "conditions": "Homo sapiens", "how_it_was_run": "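MT2 cells (5 × 10⁴ per 0.25 mL RF10, RPMI-1640-based) given compound (diluted from 20 mM stock in 60% ethanol), then immediately HIV-1 strain #237288 at 200 TCID₅₀; 37 °C, 5% CO₂, 6–7 days; duplicates. Supernatant virus PEG-precipitated, virion-associated RT activity counted by scintillation; % inhibition versus virus-only controls; IC50 = 50% RT reduction.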"}, "[2]": {"molecular_target": "Human immunodeficiency virus type 1 protease (Human immunodeficiency virus 1, UniProt Q72874)", "test": "Inhibitory activity against HIV-1 protease"}}, "data": [{"smiles": "CCCC[C@@H]1NC(=O)[C@@H](NC(=O)OC(C)(C)C)CCCCOc2ccc(cc2)C[C@@H]([C@H](O)CN(CCC(C)C)S(=O)(=O)c2ccc(NC(C)=O)cc2)NC1=O", "values": [{"measurement": "logD", "setting": "[1]", "value": 4.8}, {"measurement": "IC50", "setting": "MT2", "value": 390, "unit": "nM"}, {"measurement": "Ki", "setting": "[2]", "value": 7.5, "unit": "nM"}]}, {"smiles": "CCCC[C@@H]1NC(=O)[C@@H](N)CCCCOc2ccc(cc2)C[C@@H]([C@H](O)CN(CCC(C)C)S(=O)(=O)c2ccc(N)cc2)NC1=O", "values": [{"measurement": "logD", "setting": "[1]", "value": 1.7}, {"measurement": "IC50", "setting": "MT2", "value": 6850, "unit": "nM"}, {"measurement": "Ki", "setting": "[2]", "value": 0.31, "unit": "nM"}]}, {"smiles": "CCCC[C@@H]1NC(=O)[C@@H](NC(=O)[C@@H](N)CO)CCCCOc2ccc(cc2)C[C@@H]([C@H](O)CN(CCC(C)C)S(=O)(=O)c2ccc(N)cc2)NC1=O", "values": [{"measurement": "logD", "setting": "[1]", "value": 0.6}, {"measurement": "IC50", "setting": "MT2", "value": "> 10000", "unit": "nM"}, {"measurement": "Ki", "setting": "[2]", "value": 3, "unit": "nM"}]}, {"smiles": "CCCOC[C@@H]1NC(=O)[C@@H](N)CCCCOc2ccc(cc2)C[C@@H]([C@H](O)CN(CCC(C)C)S(=O)(=O)c2ccc(N)cc2)NC1=O", "values": [{"measurement": "logD", "setting": "[1]", "value": 0.5}, {"measurement": "IC50", "setting": "MT2", "value": "> 10000", "unit": "nM"}, {"measurement": "Ki", "setting": "[2]", "value": 45, "unit": "nM"}]}, {"smiles": "CCCCC(=O)N[C@H]1CCCCOc2ccc(cc2)C[C@@H]([C@H](O)CN(CCC(C)C)S(=O)(=O)c2ccc(NC(C)=O)cc2)NC(=O)[C@H](CCCC)NC1=O", "values": [{"measurement": "logD", "setting": "[1]", "value": 4.6}, {"measurement": "IC50", "setting": "MT2", "value": 580, "unit": "nM"}]}, {"smiles": "CCCC[C@@H]1NC(=O)[C@@H](NC(C)=O)CCCCOc2ccc(cc2)C[C@@H]([C@H](O)CN(CCC(C)C)S(=O)(=O)c2ccc(N)cc2)NC1=O", "values": [{"measurement": "logD", "setting": "[1]", "value": 3}, {"measurement": "IC50", "setting": "MT2", "value": 910, "unit": "nM"}, {"measurement": "Ki", "setting": "[2]", "value": 2.8, "unit": "nM"}]}, {"smiles": "CC(C)CN(C[C@@H](O)[C@H](Cc1ccccc1)NC(=O)O[C@H]1CCOC1)S(=O)(=O)c1ccc(N)cc1", "values": [{"measurement": "IC50", "setting": "MT2", "value": 30, "unit": "nM"}]}, {"smiles": "CC(C)CCN(C[C@@H](O)[C@@H]1Cc2ccc(cc2)OCCCC[C@H](N)C(=O)N[C@@H](C(C)C)C(=O)N1)S(=O)(=O)c1ccc(N)cc1", "values": [{"measurement": "logD", "setting": "[1]", "value": 1}, {"measurement": "IC50", "setting": "MT2", "value": "> 10000", "unit": "nM"}, {"measurement": "Ki", "setting": "[2]", "value": 0.9, "unit": "nM"}]}, {"smiles": "CCCOC[C@@H]1NC(=O)[C@@H](NC(=O)OC(C)(C)C)CCCCOc2ccc(cc2)C[C@@H]([C@H](O)CN(CCC(C)C)S(=O)(=O)c2ccc(NC(C)=O)cc2)NC1=O", "values": [{"measurement": "logD", "setting": "[1]", "value": 3.6}, {"measurement": "IC50", "setting": "MT2", "value": 825, "unit": "nM"}, {"measurement": "Ki", "setting": "[2]", "value": 45, "unit": "nM"}]}, {"smiles": "CC(=O)N[C@@H](CO)C(=O)N[C@H]1CCCCOc2ccc(cc2)C[C@@H]([C@H](O)CN(CCC(C)C)S(=O)(=O)c2ccc(N)cc2)NC(=O)[C@H](C(C)C)NC1=O", "values": [{"measurement": "logD", "setting": "[1]", "value": 0.4}, {"measurement": "IC50", "setting": "MT2", "value": "> 10000", "unit": "nM"}, {"measurement": "Ki", "setting": "[2]", "value": 0.34, "unit": "nM"}]}, {"smiles": "CC(=O)Nc1ccc(S(=O)(=O)N(CCC(C)C)C[C@@H](O)[C@@H]2Cc3ccc(cc3)OCCCC[C@H](NC(=O)OC(C)(C)C)C(=O)N[C@@H](C(C)C)C(=O)N2)cc1", "values": [{"measurement": "logD", "setting": "[1]", "value": 4.1}, {"measurement": "IC50", "setting": "MT2", "value": 177, "unit": "nM"}, {"measurement": "Ki", "setting": "[2]", "value": 2, "unit": "nM"}]}, {"smiles": "CCCC[C@@H]1NC(=O)[C@@H](NC(=O)[C@H](CO)NC(=O)OC(C)(C)C)CCCCOc2ccc(cc2)C[C@@H]([C@H](O)CN(CCC(C)C)S(=O)(=O)c2ccc(NC(C)=O)cc2)NC1=O", "values": [{"measurement": "logD", "setting": "[1]", "value": 3}, {"measurement": "IC50", "setting": "MT2", "value": 2550, "unit": "nM"}, {"measurement": "Ki", "setting": "[2]", "value": 12, "unit": "nM"}]}]}
